ChEMBL document CHEMBL4014342, “Subtly Modulating Glycogen Synthase Kinase 3 β: Allosteric Inhibitor Development and Their Potential for the Treatment of Chronic Diseases” (J Med Chem, 2017)
Each block holds one compound with its values, some of them ahead of it. Active and inactive are the calls of the source. The calls are words filed in the database; no cut-off is given here.

What was measured:
[1] = biological target: T1, Glycogen synthase kinase-3 beta (Homo sapiens, UniProt P49841); assay: Allosteric inhibition of human recombinant full length N-terminal GST-tagged GSK3beta expressed in fall armyworm Sf9 cells after 30 min in presence of ATP by kinase glo luminescent assay
How it was run: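 Human recombinant GSK-3β (20 ng) with prephosphorylated peptide substrate, 50 μM in the 20 μL substrate mix, and ATP, 2 μM in that mix. Buffer: 50 mM HEPES pH 7.5, 1 mM EDTA, 1 mM EGTA, 15 mM Mg acetate; DMSO ≤1%. Incubated 30 min at 30 °C, then Kinase-Glo added and luminescence read after 10 min.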
Target sequence in this assay (P49841 whole entry): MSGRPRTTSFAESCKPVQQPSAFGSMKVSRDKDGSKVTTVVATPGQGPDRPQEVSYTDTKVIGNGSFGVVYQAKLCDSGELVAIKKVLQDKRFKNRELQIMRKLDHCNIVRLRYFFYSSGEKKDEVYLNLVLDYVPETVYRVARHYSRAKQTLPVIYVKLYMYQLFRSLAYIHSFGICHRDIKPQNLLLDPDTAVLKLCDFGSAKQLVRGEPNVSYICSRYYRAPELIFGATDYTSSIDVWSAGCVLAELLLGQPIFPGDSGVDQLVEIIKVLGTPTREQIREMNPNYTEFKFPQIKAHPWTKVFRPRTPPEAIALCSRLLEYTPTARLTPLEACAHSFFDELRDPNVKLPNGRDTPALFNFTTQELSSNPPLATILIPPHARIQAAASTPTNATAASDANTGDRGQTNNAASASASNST

[2] = biological target: T1, Glycogen synthase kinase-3 beta; assay: Allosteric inhibition of GSK3beta in human LN18 cells assessed as decrease in beta-catenin translocation from cytoplasm to nucleus at 10 uM after 72 hrs by DAPI-satining based confocal microscopic analysis; type: cell-based
How it was run: (§1)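 LN18 glioblastoma cells (DMEM, 10% FBS, 2 mM glutamine) and SH-SY5Y neuroblastoma cells (DMEM, 10% FBS, 10 mM glutamine; 37 °C, 5% CO2) were grown on glass coverslips and exposed to compound at 10 μM for 72 h, with vehicle controls. Cells were fixed in 4% paraformaldehyde and permeabilized with Triton X-100. β-Catenin was stained with mouse anti-β-catenin and an Alexa-488 secondary, nuclei with DAPI, and localization imaged by confocal microscopy.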
Target sequence in this assay (P49841 whole entry, looked up): as the sequence (P49841 whole entry) above

Motor neuron = assay: Increase in survival of motor neurons obtained from SMA patient derived iPSC after 7 days by Hoechst 33342-staining based fluorescence assay; type: functional, cell-based; conditions: Homo sapiens
How it was run: (§2)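 SMA type I/II patient iPSCs were differentiated into motor neurons over 15 days: LDN/SB431542, retinoic acid, BDNF, smoothened agonist, then DAPT/Ara-C. Cells were dissociated onto astrocyte-coated wells in Neurobasal with B27/N2 and BDNF, GDNF and CNTF, and treated 7 days with DMSO or increasing compound concentrations. After fixation, cells were immunostained for Islet1/MAP2 with Hoechst nuclear stain and imaged automatically. Survival is expressed as Islet1+ MN counts relative to DMSO wells, for each line.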

[3] = biological target: T1, Glycogen synthase kinase-3 beta; assay: Allosteric inhibition of GSK3beta in human […] cells assessed as decrease in beta-catenin translocation from cytoplasm to nucleus at 10 uM after 72 hrs by DAPI-satining based confocal microscopic analysis; type: cell-based; how it was run: as §1
Target sequence in this assay (P49841 whole entry, looked up): as the sequence (P49841 whole entry) above

[4] = Cytotoxicity against motor neurons obtained from SMA patient derived iPSC assessed as cell death at >1.25 uM after 7 days; type: cell-based; conditions: human, motor neuron, 168 h; how it was run: as §2
[5] = biological target: T1, Glycogen synthase kinase-3 beta; assay: Non-competitive allosteric inhibition of human recombinant full length N-terminal GST-tagged GSK3beta expressed in fall armyworm Sf9 cells at 2 to 5 uM using GS2 as substrate measured at varying substrate levels and constant ATP levels after 30 mins by Double-reciprocal plot analysis
How it was run: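 Human recombinant GSK-3β kinetics with GS-2 substrate varied from 12.5 to 100 μM, ATP held at 1 μM, and inhibitor at 2 or 5 μM. Analyzed by Lineweaver–Burk double-reciprocal plots. Each point is the mean of two experiments, each run in duplicate.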
Target sequence in this assay (P49841 whole entry, looked up): as the sequence (P49841 whole entry) above

Myoblast [6] = assay: Induction of myoblast differentiation in CDM1 patient-derived human primary myoblasts after 4 days by bright field microscopic method; type: functional, cell-based
[7] = biological target: T1, Glycogen synthase kinase-3 beta; assay: Non-competitive allosteric inhibition of human recombinant full length N-terminal GST-tagged GSK3beta expressed in fall armyworm Sf9 cells at 2.5 to 5 uM using GS2 as substrate measured at constant substrate levels and varying ATP levels after 30 mins by ADP-Glo kinase Assay
How it was run: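 Human recombinant GSK-3β kinetics with ATP varied from 1 to 50 μM, inhibitor at 2.5 or 5 μM, and GS-2 held constant, stated as 25 μM in the methods and 12.5 μM in the legend. Read by ADP-Glo and analyzed by double-reciprocal plots. Each point is the mean of two experiments, each run in duplicate.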
Target sequence in this assay (P49841 whole entry, looked up): as the sequence (P49841 whole entry) above

Myoblast [8] = assay: Induction of myoblast differentiation in CDM1 patient-derived human primary myoblasts assessed as increase in desmin expression after 4 days by Western blot analysis; type: functional, cell-based
How it was run: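 CDM1 patient primary myoblasts, about 1,000 repeats and fewer than 15–20 passages, with control myoblasts. Grown in F10-based medium, then switched to fusion medium (DMEM, horse serum, insulin) changed daily. Compound in DMSO was added at different doses with fresh fusion medium each day. After 4 days, myotube RIPA extracts were probed by Western blot for desmin, with actin as control.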

IC50 [1]: > 20 µM
SMILES: CCn1c(=O)c(C(=O)NNC(=O)CCc2c[nH]c3ccccc23)c(O)c2ccccc21

IC50 [1]: > 20 µM
SMILES: Cn1c(=O)c(C(=O)NNC(=O)CCc2c[nH]c3ccccc23)c(O)c2ccccc21

IC50 [1]: > 20 µM
SMILES: CCCCCCCC(=O)NNC(=O)c1c(O)nc2ccccc2c1O

IC50 [1]: > 20 µM
SMILES: Cn1c(=O)c(C(=O)NNC(=O)Cc2ccccc2)c(O)c2ccccc21

inhibition [2]: inactive | inhibition [3]: inactive
SMILES: Cn1cc(C2=C(c3ccc(Cl)cc3Cl)C(=O)NC2=O)c2ccccc21

IC50 [1]: > 20 µM
SMILES: Cn1c(=O)c(C(=O)NNCCC#N)c(O)c2ccccc21

IC50 [1]: > 20 µM
SMILES: Cn1c(=O)c(C(=O)NCC(=O)NCC(=O)OCc2ccccc2)c(O)c2ccccc21

Further lines, the compound ahead of its results:

SMILES: CCCCCCCCCCCC(=O)NNC(=O)c1c(O)c2ccccc2n(CC)c1=O
inhibition [2]: Active | Activity (Motor neuron): Dose-dependent effect | inhibition [3]: Active | Activity [4]: Non-Toxic

SMILES: CCCCCCCCCCCC(=O)NNC(=O)c1c(O)c2ccccc2n(CC=C(C)C)c1=O
IC50 [1]: 7.78 µM

SMILES: CCn1c(=O)c(C(=O)NNC(=O)CCc2ccc(O)cc2)c(O)c2ccccc21
IC50 [1]: > 20 µM

SMILES: CCCCCCCC(=O)NNC(=O)c1c(O)c2cc(F)ccc2[nH]c1=O
IC50 [1]: > 20 µM

SMILES: CC(=O)NNC(=O)c1c(O)c2ccccc2n(C)c1=O
IC50 [1]: > 20 µM

SMILES: CCCCCCCCCCCC(=O)NNC(=O)c1c(O)c2cc(Br)ccc2n(CC)c1=O
inhibition [2]: Active | inhibition [5]: Active | Activity (Myoblast [6]): Dose-dependent effect | Activity (Motor neuron): Dose-dependent effect | inhibition [7]: Active | inhibition [3]: Active | Activity (Myoblast [8]): Active | Activity [4]: Non-Toxic

SMILES: CCCCCCCC(=O)NNC(=O)c1c(O)c2ccccc2n(CC=C(C)C)c1=O
IC50 [1]: 7.11 µM

SMILES: Cn1c(=O)c(C(=O)NNC(=O)c2ccccc2)c(O)c2ccccc21
IC50 [1]: > 20 µM

SMILES: CCCCCCCC(=O)NNC(=O)c1c(O)c2ccccc2n(CC)c1=O
IC50 [1]: > 20 µM

SMILES: CCCCCCCCCCCC(=O)NNC(=O)c1c(O)c2ccc(Cl)cc2n(CC)c1=O
inhibition [5]: Active | inhibition [7]: Active

SMILES: CCCCCCCCCCCC(=O)NNC(=O)c1c(O)c2ccccc2n(CC(C)C)c1=O
IC50 [1]: > 20 µM

SMILES: O=C1Cc2c([nH]c3ccc([N+](=O)[O-])cc23)-c2ccccc2N1 [ALSTERPAULLONE]
inhibition [2]: inactive | inhibition [3]: inactive | Activity [4]: Toxic

SMILES: CCCCCCNC(=O)c1c(O)c2ccccc2n(C)c1=O
IC50 [1]: > 20 µM
